Assay results published in article PMC8562596 (Biochemistry, 2016).
Several values for one entry are separate records, joined by “and”; a condition that tells them apart may be missing. Identical values can stand only once. Like-named read-outs stand apart in the source and are kept apart here. Marks after values point to notes of the source that are not given here. Non-standard residues stand in square brackets, D forms with d. Residues, ends and D or L forms follow the SMILES beside them. 2Nal = N[C@@H](Cc1ccc2ccccc2c1)C(=O)O

Legend:
[1] = determined by fluorescence correlation spectroscopy; ref [42]; cited from earlier work
HeLa cells [2] = settings: Rho-labeled, relative to CPP 1 (100%), ref [40]; cited from earlier work
HeLa cells [3] = settings: relative to CPP 1 (100%); ref [40]; cited from earlier work
HeLa cells [4] = settings: NF-labeled, relative to CPP 1 (100%), ref [40]; cited from earlier work
HeLa cells [5] = assay: Cytosolic entry of R9^NF in presence of unlabeled CPP, flow cytometry; type: cell-based; settings: 5 μM unlabeled CPP
How it was run: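 HeLa cells seeded at 1.5 × 10^5 per well, grown overnight, then exposed to naphthofluorescein-labeled R9 with or without 5 μM unlabeled cyclic CPP for 2 h in culture medium. Cells were washed twice with DPBS, detached with 0.25% trypsin, pelleted at 250G for 5 min, washed, resuspended in DPBS and read by flow cytometry for cytosolic NF fluorescence.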

HeLa cells [6] = assay: Apparent endosomal escape efficiency; type: cell-based; settings: for Apparent Endosomal Escape (γ, %): γ=(MFI^NF/MFI^Rho) of CPP over that of CPP 1 ×100%, 5 μM, 2 h
How it was run: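 HeLa cells were seeded at 1.5 × 10^5 per well and grown overnight, then given 5 μM peptide for 2 h at 37 °C in medium. Separate peptide preparations were labelled with pH-sensitive naphthofluorescein or with rhodamine B through a miniPEG linker. Cells were DPBS-washed, trypsinised, pelleted and resuspended in DPBS for flow cytometry. NF used 633-nm excitation (APC channel) and Rho used 561-nm excitation (PE channel). γ is the NF/Rho mean-fluorescence ratio normalised to the reference peptide.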

[7] = Calcein release from LUVs; settings: 20 μM peptide (Triton X-100 at 1%), over a 30-min period; Triton X-100 = 100%
How it was run: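 Large unilamellar vesicles with a lipid composition mimicking the late endosomal membrane were loaded with the small-molecule dye calcein. They were then exposed to the cyclic peptide, and release of calcein from the vesicles was followed.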

[8] = mouse, in vivo
HeLa cells [9] = assay: Uptake of Rho-labeled CPPs under ATP depletion or at 4 °C, flow cytometry; type: cell-based
HeLa cells [10] = assay: Cellular uptake of FITC-labeled peptides, flow cytometry; type: cell-based; settings: 9 vs cFΦR4, 11 vs 6, 12 vs 7, 5 μM, 2 h
How it was run: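 Peptides carried an extra lysine on the Gln side chain, FITC-labelled at that lysine. HeLa cells were seeded at 1.5 × 10^5 per well, grown overnight and given 5 μM peptide for 2 h in culture medium. Cells were DPBS-washed twice, trypsin-detached, pelleted at 250G for 5 min, washed and resuspended in DPBS. Flow cytometry used 488-nm excitation and the FITC channel.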

For YGRKKRRQRRR [Tat], the “Cytosolic Delivery Efficiency (%)” value [1] is listed as 2.0% and 2.0 ^c %, the “Total Cellular Uptake (MFI^Rho, %)” value (HeLa cells [2]) is listed as 43 ± 3 ^b % and the “Apparent Endosomal Escape (γ, %)” value (HeLa cells [3]) is listed as 23 ± 4 ^b %. The “Cytosolic Entry (MFI^NF, %)” value (HeLa cells [4]) was 9.9 ± 1.7 ^b %.
For cyclo(FfΦRrRrQ) [CPP 12], the “Effect on the cytosolic entry of R9^NF” value (HeLa cells [5]) was “minimal effect”, the “Endosomal escape efficiency, fold relative to cFΦR4” value (HeLa cells [6]) was 4.0 fold and the “Apparent Endosomal Escape (γ, %)” value (HeLa cells [6]) was 402 ± 48%.
With Triton X-100 the “Calcein dye release from LUVs” value [7] was 100%.
In the case of penetratin, the “Calcein dye release from LUVs” value [7] is reported as 23%.
In the case of N=C(N)NCCC[C@@H]1NC(=O)[C@H](CCCNC(=N)N)NC(=O)[C@H](CCCNC(=N)N)NC(=O)[C@H](Cc2ccc3ccccc3c2)NC(=O)[C@H](Cc2ccccc2)NC(=O)[C@H](CCC(N)=O)NC(=O)[C@H](CCCNC(=N)N)NC1=O [CPP 1, cyclo(FΦRRRRQ)] (cyclo(F[2Nal]RRRRQ)), the “Apparent Endosomal Escape (γ, %)” value (HeLa cells [6]) is reported as 100%.
For cyclo(fΦRrRrQ) [CPP 9], the oral bioavailability [8] was “demonstrated oral bioavailability”, the “Endosomal escape efficiency, fold relative to cFΦR4” value (HeLa cells [6]) was 2.0 fold and the “Apparent Endosomal Escape (γ, %)” value (HeLa cells [6]) was 202 ± 20%. For the same molecule, the “Decrease of total cellular uptake efficiency by energy depletion” value (HeLa cells [9]; ATP depletion with sodium azide and 2-deoxyglucose) was ~ 80%, the “Reduction of cellular entry at 4 °C” value (HeLa cells [9]; incubation at 4 °C) was ≥ 95% and the “CPP activity (FITC uptake), fold more active than stereoisomer” value (HeLa cells [10]) was 6 fold.
For RRRRRRRRR [R9, nonaarginine], the “Cytosolic Delivery Efficiency (%)” value [1] is given as 4.4%, the “Apparent Endosomal Escape (γ, %)” value (HeLa cells [6]) is given as 40 ± 5% and the “Calcein dye release from LUVs” value [7] is given as 1%.
